According to ChEMBL document CHEMBL4699431, “Design and synthesis of substituted (1-(benzyl)-1H-1,2,3-triazol-4-yl)(piperazin-1-yl)methanone conjugates: study on their apoptosis inducing ability and tubulin polymerization inhibition” (RSC Med Chem, 2020):
pIC50: −log10 of the molar value. The source made the active and inactive calls. The rule behind the calls is not given here.

Assays:
[1] = system: BT-474; test: Cell cycle arrest in human BT-474 cells assessed as increase in accumulation in S phase at 2.5 uM by propidium iodide staining based flow cytometry(reference value: 2.22%); type: functional
Outline: (§1)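 Seeded at 1 x 10⁵ cells/well, after 24 h serum-starved 6 h to synchronize, then returned to FBS-containing medium and treated at 0.5, 1 and 2.5 μM. Harvested cells were PBS-washed, fixed in ice-cold 70% ethanol, stained with propidium iodide (50 μg/mL) plus RNase A for 20 min at 37 °C in the dark. About 10,000 events analysed by flow cytometry.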

[2] = system: BT-474; test: Cell cycle arrest in human BT-474 cells assessed as increase in accumulation in S phase at 0.5 uM by propidium iodide staining based flow cytometry(reference value: 2.22%); type: functional; outline: as §1
[3] = system: HeLa; test: Cytotoxicity against human HeLa cells assessed as reduction in cell viability incubated for 48 hrs by MTT assay; type: functional, cell-based
Outline: (§2)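 Cells plated at 3000-4500 per well and treated after 24 h. DMSO stocks (20 mM) were diluted in medium to final DMSO <0.1%, twofold series […], 48 h. MTT (0.5 mg/mL) was added for 4 h, formazan dissolved in DMSO, absorbance read at 570 nm.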

[4] = system: BT-474; test: Cell cycle arrest in human BT-474 cells assessed as decrease in G0/G1 accumulation in phase at 2.5 uM by propidium iodide staining based flow cytometry(reference value: 60.53%); type: functional; set-up: scale not given: the % may be the effect or the level left; outline: as §1
[5] = system: BT-474; test: Induction of apoptosis in human BT-474 cells assessed as chromatin condensation at 0.5 to 2.5 uM incubated for 24 hrs by DAPI staining based DAPI staining based confocal microscopic analysis; type: functional, cell-based; details: dose microM 0.5-2.5, time 24.0 hrs
[6] = system: BT-474; test: Induction of morphological changes in human BT-474 cells assessed as […] incubated for 48 hrs by phase-contrast microscope method; type: functional, cell-based; details: dose microM 0.5-2.5, time 48.0 hrs
Outline: (§3)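 Plated at 5×10^4 cells/well, dosed after 24 h at 0.5, 1 and 2.5 μM. After 48 h, morphology was examined and photographed under phase-contrast microscopy.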

[7] = system: BT-474; test: Induction of apoptosis in human BT-474 cells assessed as chromatin damage at 0.5 to 2.5 uM incubated for 24 hrs by DAPI staining based DAPI staining based confocal microscopic analysis; type: functional, cell-based; details: dose microM 0.5-2.5, time 24.0 hrs
[8] = system: BT-474; test: Cell cycle arrest in human BT-474 cells assessed as increase in accumulation in G2/M phase at 1 uM by propidium iodide staining based flow cytometry(reference value: 19.35%); type: functional; outline: as §1
[9] = system: BT-474; test: Induction of morphological changes in human BT-474 cells assessed reduction in number of viable cells incubated for 48 hrs by phase-contrast microscope method; type: functional, cell-based; details: dose microM 0.5-2.5, time 48.0 hrs; outline: as §3
[10] = system: BT-474; test: Induction of mitochondrial membrane potential loss in human BT-474 cells assessed as depolarized cell population (P2) at 1 uM incubated for 48 hrs by JC1 staining based flow cytometry (reference value: 0.48 %); type: functional
Outline: (§4)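 Cells (1x10⁶/mL) adhered overnight, then exposed to 0.5, 1 and 2.5 μM for 48 h. Collected, PBS-washed, incubated with JC-1 dye (1 μM) for 30 min at 37 °C, washed twice, trypsinized, centrifuged and read by flow cytometry.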

[11] = system: BT-474; test: Induction of apoptosis in human BT-474 cells assessed as chromatin condensation incubated for 48 hrs by acridine orange/ethidium bromide double staining-based fluorescence microscopic analysis; type: functional, cell-based; details: dose microM 0.5-2.5, time 48.0 hrs
Outline: (§5)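 Plated at 5×10^4 cells/well, treated after 24 h and held 48 h at 37 °C, 5% CO₂. Acridine orange and ethidium bromide (10 µg/mL each) added in equal volumes, then cells viewed by fluorescence microscopy at 200x.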

[12] = system: BT-474; test: Induction of mitochondrial membrane potential loss in human BT-474 cells assessed as depolarized cell population (P1) at 0.5 uM incubated for 48 hrs by JC1 staining based flow cytometry (reference value: 98.09 %); type: functional; outline: as §4
[13] = molecular target: Tubulin (Homo sapiens) (UniProt P68371+Q9H4B7+P0DPH7+P68366+Q13509+Q71U36+P04350+Q3ZCM7+P07437+P68363+Q9BQE3+Q6PEY2+Q13885+Q9BVA1+Q9BUF5); test: Inhibition of tubulin polymerization in human BT-474 cells assessed as microtubule disruption at 2 uM by immunohistochemistry assay; type: cell-based
Outline: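 Cells on glass coverslips exposed 48 h to 2 μM, with CA-4 as positive control. Fixed in 4% paraformaldehyde 20 min, permeabilized with 0.2% Triton X-100 5 min, held in methanol overnight at 4 °C, blocked in 1% BSA 60 min. Stained with α-tubulin antibody (1:1000, 2 h) then FITC anti-mouse secondary 1 h; microtubule network imaged by confocal microscopy.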

[14] = system: MCF7; test: Cytotoxicity against human MCF-7 cells assessed as reduction in cell viability incubated for 48 hrs by MTT assay; type: functional, cell-based; details: MCF7, 48 h; outline: as §2
[15] = system: BT-474; test: Cell cycle arrest in human BT-474 cells assessed as increase in accumulation in S phase at 1 uM by propidium iodide staining based flow cytometry(reference value: 2.22%); type: functional; outline: as §1
[16] = system: HaCaT; test: Cytotoxicity against human HaCaT cells assessed as reduction in cell viability incubated for 48 hrs by MTT assay; type: functional, cell-based; outline: as §2
[17] = system: BT-474; test: Cytotoxicity against human BT-474 cells assessed as reduction in cell viability incubated for 48 hrs by MTT assay; type: functional, cell-based; details: BT-474, 48 h; outline: as §2
[18] = system: BT-474; test: Induction of mitochondrial membrane potential loss in human BT-474 cells assessed as depolarized cell population (P2) at 2.5 uM incubated for 48 hrs by JC1 staining based flow cytometry (reference value: 0.48 %); type: functional; outline: as §4
[19] = system: BT-474; test: Cell cycle arrest in human BT-474 cells assessed as increase in accumulation in G1 phase at 1 uM by propidium iodide staining based flow cytometry(reference value: 4.06%); type: functional; outline: as §1
[20] = system: BT-474; test: Cell cycle arrest in human BT-474 cells assessed as decrease in G0/G1 accumulation in phase at 0.5 uM by propidium iodide staining based flow cytometry(reference value: 60.53%); type: functional; set-up: scale not given: the % may be the effect or the level left; outline: as §1
[21] = system: BT-474; test: Cell cycle arrest in human BT-474 cells assessed as increase in accumulation in G2/M phase at 0.5 uM by propidium iodide staining based flow cytometry(reference value: 19.35%); type: functional; outline: as §1
[22] = system: BT-474; test: Induction of morphological changes in human BT-474 cells assessed as loss of cell-cell adhesion incubated for 48 hrs by phase-contrast microscope method; type: functional, cell-based; details: dose microM 0.5-2.5, time 48.0 hrs; outline: as §3
[23] = system: BT-474; test: Cell cycle arrest in human BT-474 cells assessed as increase in accumulation in G2/M phase at 2.5 uM by propidium iodide staining based flow cytometry(reference value: 19.35%); type: functional; outline: as §1
[24] = system: BT-474; test: Induction of apoptosis in human BT-474 cells assessed as membrane bleeding incubated for 48 hrs by acridine orange/ethidium bromide double staining-based fluorescence microscopic analysis; type: functional, cell-based; details: dose microM 0.5-2.5, time 48.0 hrs; outline: as §5
[25] = system: BT-474; test: Induction of morphological changes in human BT-474 cells assessed as cell shrinkage incubated for 48 hrs by phase-contrast microscope method; type: functional, cell-based; details: dose microM 0.5-2.5, time 48.0 hrs; outline: as §3
[26] = system: NCI-H460; test: Cytotoxicity against human NCI-H460 cells assessed as reduction in cell viability incubated for 48 hrs by MTT assay; type: functional, cell-based; details: NCI-H460, 48 h; outline: as §2
[27] = system: BT-474; test: Cell cycle arrest in human BT-474 cells assessed as decrease in G0/G1 accumulation in phase at 1 uM by propidium iodide staining based flow cytometry(reference value: 60.53%); type: functional; set-up: scale not given: the % may be the effect or the level left; outline: as §1

For `O=C(c1cn(Cc2cccc(Oc3ccccc3)c2)nn1)N1CCN(S(=O)(=O)c2ccc(Br)cc2)CC1`, the Activity [1] was 5.57%, the Activity [2] was 7.02% and the pIC50 [3] was 5.99. For the same compound, the Activity [4] was 9.09%, the Activity [5] was “Active” and the Activity [6] was “Active”. For the same compound, the Activity [7] was “Active”, the Activity [8] was 62.72% and the Activity [9] was “Active”. For the same compound, the Activity [10] was 61.44%, the Activity [11] was “Dose-dependent effect” and the Activity [12] was 50.26%. The inhibition [13] was “Active”, the pIC50 [14] was 5.63 and the Activity [15] was 5.85%. For the same compound, the pIC50 [16] was 5.43, the pIC50 [17] was 6.00 and the Activity [18] was 89.84%. For the same compound, the Activity [19] was 9.41%, the Activity [20] was 10.83% and the Activity [21] was 58.93%. For the same compound, the Activity [22] was “Active”, the Activity [23] was 63.41% and the Activity [24] was “Dose-dependent effect”. The Activity [25] was “Active”, the pIC50 [26] was 5.31 and the Activity [27] was 9.64%.
